Assay results: ChEMBL document CHEMBL3792293, “A synthetic 2,3-diarylindole induces cell death via apoptosis and autophagy in A549 lung cancer cells” (Bioorg Med Chem Lett, 2016)
The source made the active and inactive calls. No cut-off for these calls is given here.

Key:
A549 [1] = assay: Cytotoxicity against human A549 cells assessed as reduction in cell viability after 72 hrs by MTT assay; type: functional, cell-based
In short: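 MTT viability screen in A549 cells with 72 h compound exposure; value reported as IC50.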

A549 [2] = assay: Induction of apoptosis in human A549 cells assessed as viable cells at 10 uM after 24 hrs by Annexin V/7-AAD staining based flow cytometry (reference value: 89.95%); type: functional; details: A549, 24 h, read-out: Activity
A549 [3] = assay: Induction of apoptosis in human A549 cells assessed as viable cells at 100 uM after 24 hrs by Annexin V/7-AAD staining based flow cytometry (reference value: 89.95%); type: functional; details: A549, 24 h, read-out: Activity
A549 [4] = assay: Induction of autophagy in human A549 cells assessed as increase in LC3-2 level at 10 to 100 uM after 24 hrs by Western blot analysis; type: functional, cell-based
In short: (§1)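 A549 cells exposed 24 h to 10, 50 or 100 μM, then harvested and analysed by Western blot for cleaved PARP and for LC3-II conversion.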

A549 [5] = assay: Induction of apoptosis in human A549 cells assessed as early apoptotic cells at 10 uM after 24 hrs by Annexin V/7-AAD staining based flow cytometry (reference value: 8.55%); type: functional
A549 [6] = assay: Induction of apoptosis in human A549 cells assessed as increase in PARP cleavage after 24 hrs by Western blot analysis; type: functional, cell-based; in short: as §1
A549 [7] = assay: Induction of apoptosis in human A549 cells assessed as late apoptotic cells at 50 uM after 24 hrs by Annexin V/7-AAD staining based flow cytometry (reference value: 1.5%); type: functional
A549 [8] = assay: Induction of apoptosis in human A549 cells assessed as early apoptotic cells at 100 uM after 24 hrs by Annexin V/7-AAD staining based flow cytometry (reference value: 8.55%); type: functional
A549 [9] = assay: Induction of cell morphological changes in human A549 cells at 10 to 100 uM after 3 hrs; type: functional, cell-based
A549 [10] = assay: Induction of apoptosis in human A549 cells assessed as dead cells at 10 uM after 24 hrs by Annexin V/7-AAD staining based flow cytometry relative to control; type: functional
In short: (§2)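 A549 cells exposed for 24 h at 10, 50 or 100 μM, then stained with Annexin-V and 7AAD (Annexin-V and Dead Cell assay kit). Dead and apoptotic populations were counted by flow cytometry on a Muse Cell Analyzer and compared with untreated control. Values are averages of three independent experiments with SD.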

A549 [11] = assay: Induction of apoptosis in human A549 cells assessed as viable cells at 50 uM after 24 hrs by Annexin V/7-AAD staining based flow cytometry (reference value: 89.95%); type: functional; details: A549, 24 h, read-out: Activity
A549 [12] = assay: Induction of apoptosis in human A549 cells assessed as dead cells at 50 uM after 24 hrs by Annexin V/7-AAD staining based flow cytometry relative to control; type: functional; in short: as §2
A549 [13] = assay: Induction of apoptosis in human A549 cells assessed as late apoptotic cells at 100 uM after 24 hrs by Annexin V/7-AAD staining based flow cytometry (reference value: 1.5%); type: functional
A549 [14] = assay: Induction of morphological changes in human A549 cells assessed as increase in vacuole appearance at 10 to 100 uM after 24 hrs; type: functional, cell-based
In short: (§3)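 A549 cells treated 24 h at 10, 50 or 100 μM, then photographed to assess rounding and vacuole appearance.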

A549 [15] = assay: Induction of autophagy in human A549 cells at 10 to 100 uM after 24 hrs by MDC-staining based fluorescence imaging analysis in presence of autophagy inhibitor bafilomycin A1; type: functional, cell-based
In short: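 A549 cells co-treated 24 h with 10, 50 or 100 μM plus or minus 10 nM bafilomycin A1. Autophagy was quantified by MDC staining fluorescence. Values are means of three independent experiments with SD.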

A549 [16] = assay: Induction of apoptosis in human A549 cells assessed as increase in apoptotic cells at 10 to 100 uM after 24 hrs by Annexin V/7-AAD staining based flow cytometry in presence of autophagy inhibitor bafilomycin A1; type: functional, cell-based
In short: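 A549 cells treated 24 h at 10, 50 or 100 μM with or without 10 nM bafilomycin A1. Apoptosis was read by Annexin-V/7AAD on a Muse Cell Analyzer. Values are means of three independent experiments with SD, and significance was tested against control and between ± Baf.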

A549 [17] = assay: Induction of autophagy in human A549 cells after 6 to 24 hrs by MDC-staining based fluorescence imaging analysis; type: functional, cell-based
In short: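 Autophagic vacuoles stained with monodansylcadaverine (MDC). Imaging was done after 24 h at 10, 50 or 100 μM. Relative fluorescence (Ex/Em 335/512 nm) was measured after 6 h at 6.2–100 μM.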

A549 [18] = assay: Induction of morphological changes in human A549 cells assessed as appearance of rounded cell at 10 to 100 uM after 24 hrs; type: functional, cell-based; in short: as §3
A549 [19] = assay: Induction of apoptosis in human A549 cells assessed as late apoptotic cells at 10 uM after 24 hrs by Annexin V/7-AAD staining based flow cytometry (reference value: 1.5%); type: functional
A549 [20] = assay: Induction of apoptosis in human A549 cells assessed as early apoptotic cells at 50 uM after 24 hrs by Annexin V/7-AAD staining based flow cytometry (reference value: 8.55%); type: functional
A549 [21] = assay: Induction of apoptosis in human A549 cells assessed as dead cells at 100 uM after 24 hrs by Annexin V/7-AAD staining based flow cytometry relative to control; type: functional; in short: as §2
[22] = Homo sapiens, A549, 72 h, read-out: IC50

## Nc1ccc(-c2c(-c3ccccc3)[nH]c3ccccc23)cc1
A549 [1]; [22]
  IC50: 83.4 µM

## N#Cc1ccc(-c2[nH]c3ccccc3c2-c2ccccc2)cc1
A549 [1]; [22]
  IC50: 15 µM

## CC(=O)Nc1ccc(-c2[nH]c3ccccc3c2-c2ccccc2)cc1
A549 [1]; a549
  IC50: ND(Insoluble)

## COc1ccc(-c2c(-c3ccccc3)[nH]c3ccccc23)cc1
A549 [1]; [22]
  IC50: 30 µM

## c1ccc(-c2[nH]c3ccccc3c2-c2ccccc2)cc1
A549 [1]; [22]
  IC50: 58.7 µM

## O=[N+]([O-])c1ccc(-c2[nH]c3ccccc3c2-c2ccccc2)cc1
A549 [1]; [22]
  IC50: 24.8 µM

## COc1ccc(-c2[nH]c3ccccc3c2-c2ccccc2)cc1
A549 [1]; [22]
  IC50: 288 µM

## Nc1ccc(-c2[nH]c3ccccc3c2-c2ccccc2)cc1
A549 [1]; [22]
  IC50: 54.7 µM

## COC(=O)c1ccc(-c2[nH]c3ccccc3c2-c2ccccc2)cc1
A549 [1]; a549
  IC50: ND(Insoluble)

## CC(=O)Nc1ccc(-c2c(-c3ccccc3)[nH]c3ccccc23)cc1
A549 [1]; a549
  IC50: ND(Insoluble)

## N#Cc1ccc(-c2c(-c3ccccc3)[nH]c3ccccc23)cc1
A549 [1]; [22]
  IC50: 18.3 µM

## COC(=O)c1ccc(-c2c(-c3ccccc3)[nH]c3ccccc23)cc1
A549 [2]
  viability at 10 µM: 82.8%
A549 [3]
  viability at 100 µM: 50.5%
A549 [4]
  Activity: Active
A549 [5]
  Activity: 14%
A549 [6]
  Activity: Dose-dependent effect
A549 [7]
  Activity: 7.75%
A549 [8]
  Activity: 9.7%
A549 [9]
  Activity: Active
A549 [1]; [22]
  IC50: 5.17 µM
A549 [10]
  Activity: 0.4%
A549 [11]
  viability at 50 µM: 74.5%
A549 [12]
  Activity: 0.25%
A549 [13]
  Activity: 39.7%
A549 [14]
  Activity: Active
A549 [15]
  Activity: inactive
A549 [16]
  Activity: inactive
A549 [17]
  Activity: Dose-dependent effect
A549 [18]
  Activity: Active
A549 [19]
  Activity: 2.8%
A549 [20]
  Activity: 17.45%
A549 [21]
  Activity: 0.15%

## O=[N+]([O-])c1ccc(-c2c(-c3ccccc3)[nH]c3ccccc23)cc1
A549 [1]; [22]
  IC50: 38.4 µM
